ERa SRC1 pot: ER-alpha (human) coactivator binding potentiation. actives 1.3% (n = 86,000). TR-FRET ERalpha-LBD/SRC-Cy5 coactivator binding, 2 h; 100 = basal binding, no effect. coactivator binding (% of control), % at 25.6 µM; in the data active = activity above about 200%;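 also: binding measured in presence of low estradiol as agonist stimulus; 0% = peptide alone without receptor and 100% = receptor with peptide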
SF-1 act: SF-1 (human) activation; Q13285; CHO-K1 Gal4-SF-1 LBD luciferase reporter; % increase over DMSO SF-1-specific signal; activation, % at 10 µM; actives 1.9% (n = 65,000); AID 522;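 active = activation above the mean activation of all tested compounds plus 3 SD, cut at about 50% in these data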
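Test system: CHO-K1 cells with Gal4–hSF-1 LBD chimera plus Gal4-driven luciferase; Input: 4,000 cells/well; Compound: 10 µM only; Times: 20 h compound treatment, 37 °C; Measured by: steady-glow luciferase luminescence, read after 15 min reagent incubation; Measure: percent activation versus DMSO; Control set: DMSO and mock-transfected background; Replicates: one test per compound.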
BAP1 inh: blocks human BAP1 ubiquitin-AMC hydrolysis | Q92560 | calls only at 20 µM | recombinant BAP1, Ub-AMC hydrolysis fluorescence kinetic; active compounds read low | actives 0.48% (n = 72,000) | AID 436;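 active = activity remaining at or below 50% of control, provided the compound also passes the data quality filters; inactive = the rest, including low values that fail the filters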;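 also: 100% = DMSO wells rate and 0% = substrate alone blank rate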
Target sequence (Q92560 whole entry, looked up): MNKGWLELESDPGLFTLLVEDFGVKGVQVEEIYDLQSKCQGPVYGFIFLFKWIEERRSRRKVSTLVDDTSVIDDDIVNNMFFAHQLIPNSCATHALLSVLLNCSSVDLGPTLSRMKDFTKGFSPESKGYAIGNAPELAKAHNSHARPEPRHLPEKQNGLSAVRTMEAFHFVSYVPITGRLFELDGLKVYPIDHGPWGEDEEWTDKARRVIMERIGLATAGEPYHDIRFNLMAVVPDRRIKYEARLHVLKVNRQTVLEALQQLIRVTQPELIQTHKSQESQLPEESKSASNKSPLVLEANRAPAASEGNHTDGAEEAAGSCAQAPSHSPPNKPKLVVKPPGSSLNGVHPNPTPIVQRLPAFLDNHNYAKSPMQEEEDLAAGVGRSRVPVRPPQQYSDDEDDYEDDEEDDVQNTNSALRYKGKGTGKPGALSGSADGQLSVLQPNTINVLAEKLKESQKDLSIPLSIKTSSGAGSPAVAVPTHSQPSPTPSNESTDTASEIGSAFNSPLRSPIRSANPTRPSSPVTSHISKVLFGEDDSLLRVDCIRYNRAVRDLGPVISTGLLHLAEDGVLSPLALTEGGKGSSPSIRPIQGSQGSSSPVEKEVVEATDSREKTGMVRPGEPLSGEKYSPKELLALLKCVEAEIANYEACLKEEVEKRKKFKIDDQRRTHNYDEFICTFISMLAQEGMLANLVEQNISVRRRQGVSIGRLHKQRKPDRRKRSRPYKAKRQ
RORa activator: activators of human nuclear receptor RORA; P35398; CHO-K1 Gal4-RORA LBD luciferase reporter, luminescence; percent increase over mock-subtracted basal signal; activation, % at 10 µM; actives 1.5% (n = 65,000);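 active = activation above the mean of all tested compounds plus 3 SD, cut at about 49% in these data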;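 also: 0% = DMSO-treated RORA cells and 100% = added signal equal to DMSO minus mock-transfected cells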
ERa coact inh: blocks coactivator binding to human estrogen receptor alpha | P03372 | TR-FRET ER-alpha LBD / SRC-1 peptide, estradiol-bound | inhibition, % at 25.6 µM | actives 1.7% (n = 86,000); in the data active = inhibition above about 50%;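 also: 0% = receptor plus peptide control and 100% = peptide only without receptor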
ERb SRC1 inh: blocks coactivator binding to human estrogen receptor beta. Q92731. TR-FRET ER-beta LBD / SRC1-Cy5 peptide binding; receptor agonist-loaded with 1 µM estradiol. inhibition, % at 25.6 µM. actives 1.3% (n = 86,000);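 active = compounds whose percent inhibition of the receptor-coactivator binding signal exceeds about 50% in the single-dose screen, limit read from the data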;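 also: 0% = receptor plus peptide wells without compound and 100% = peptide-only wells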
Active calls of the source: *; i = inactive; / = not tested or not shown; + = active, no number; [ ] = another dose, or the depositor's remark. An excerpt weighted towards active compounds, which were near 5.1% of everything screened.

SMILES	ERa SRC1 pot	SF-1 act	BAP1 inh	RORa activator	ERa coact inh	ERb SRC1 inh
O=C1c2ccccc2C(=O)C1c1ccc(O)cc1	/	/	i	/	/	/
COc1ccc2sc(NC(C)=O)nc2c1	102.8	49.5*	i	56.3*	2.6	4.6
CCc1ccc(S(=O)(=O)N(C(=O)c2cccc([N+](=O)[O-])c2)c2ccc3oc(C)c(C(C)=O)c3c2)cc1	/	/	i	/	/	/
Cc1ccccc1OCC(=O)N1CCCc2ccccc21	/	/	i	/	/	/
Cc1cccc(OCC(=O)Nc2ccc(N3CCCC3)cc2)c1C	6.3	-13.4	i	-12.5	95.3*[fluorescence artefact?]	59.3*[fluorescence artefact?]
CC(=O)Nc1ccc2[nH]c(C)cc(=O)c2c1	32.9	/	/	/	76.8*	44.3
O=C(NCc1cccs1)c1noc2c1CCCC2	113.1	4.1	i	55.0*	-5.2	-10.7
Oc1ccc(-c2nc(-c3ccc(O)c(O)c3)cs2)cc1	19.2	27.6	i	38.9	67.8*[fluorescence artefact?]	82.4*
COc1ccc(CNC(=O)c2noc3c2CCCC3)cc1	123.2	42.0	i	54.8*	0.0	-6.3
COCCCNc1oc(-c2ccccc2F)nc1C#N	98.2	57.4*	i	38.9	-11.9	-10.4
COc1cccc2cc(-c3nc4ccccc4[nH]3)c(=Nc3cccc(C)c3)oc12	/	/	i	/	/	/
CCn1c(=O)cc(C(=O)OC)sc1=Nc1ccc(F)c(F)c1	82.0	-26.0	i	24.4	-8.2	94.7*[fluorescence artefact?]
COc1ccccc1N1CCN(CC(O)COc2ccc(C(C)C)c(C)c2)CC1 (configuration not stated)	/	/	i	/	/	/
O=c1oc2ccccc2c(N2CCN(c3ccccc3)CC2)c1[N+](=O)[O-]	/	/	i	/	/	/
CCCOC(=O)c1ccc(NC(=O)c2cn(CC)c3nc(C)ccc3c2=O)cc1	274.7*[fluorescence artefact?]	/	/	/	47.8	44.2
O=C(NCc1cccs1)c1ccc(Cl)s1	104.2	8.7	i	-3.5	-8.6	-8.3
O=C(NCc1ccccc1)c1ccc2c(c1)C(=O)N(Cc1ccncc1)C2=O	106.5	/	/	/	-1.1	-16.7
Cc1c(C(=O)NCC2CCCO2)oc2ccc(S(=O)(=O)N3CCCC3)cc12 (configuration not stated)	114.6	20.9	/	5.1	-7.4	4.3
Cc1cc2c(cc(C(=O)OCC(=O)NCc3cccs3)n2C(C)C)o1	86.4	12.1	i	56.6*	-1.6	-1.7
COc1ccc(CN2CCN(Cc3ccco3)CC2)cc1Br	/	/	i	/	/	/
COc1cccc(C(=O)Nc2ccc(Cl)c([N+](=O)[O-])c2)c1	/	/	i	/	/	/
Cc1ccc(-n2nc(C)c3c(-c4cccs4)c(C#N)c(N)nc32)cc1	210.2*[fluorescence artefact?]	2.3	i	5.0	9.7	18.9
Nn1c(SCC(=O)Nc2ccc(F)cc2F)nnc1-c1cccnc1	115.9	56.7*	i	4.0	-4.2	-0.3
Cc1ccc(OCC(O)CN2CCN(c3ccccc3)CC2)cc1C (configuration not stated)	/	/	i	/	/	/
CC1(C)CNC(=O)c2sc(N3CCCCC3)nc2C1	98.9	30.5	i	51.0*	-2.5	-1.6
SMILES	ERa SRC1 pot	SF-1 act	BAP1 inh	RORa activator	ERa coact inh	ERb SRC1 inh
c1cncc(-c2nc3cc(Cc4ccc5oc(-c6cccnc6)nc5c4)ccc3o2)c1	206.9*[fluorescence artefact?]	1.9	i	-14.3	-33.9	10.5
C=CCN1C(=O)C(C(c2cccc([N+](=O)[O-])c2)C2C(=O)NC(=S)N(CC=C)C2=O)C(=O)NC1=S (configuration not stated)	/	/	i	/	/	/
Cc1csc2ncc(C(=O)N3c4ccccc4CC3C)c(=O)n12 (configuration not stated)	120.4	/	/	/	-6.3	87.3*
O=C(c1ccco1)n1c(=S)nc2ccccn21	113.6	32.0	i	76.7*	-9.4	-7.5
O=C(Nc1nc2c(Cl)cccc2s1)c1ccc(Br)o1	535.0*[fluorescence artefact?]	22.6	i	-1.3	-82.4	-7.8
O=C(CSc1nnc(-c2cccnc2)n1-c1ccccc1)Nc1ccc2c(c1)OCO2	115.4	-8.5	i	10.4	-6.1	57.4*
Cc1cc(NC(=O)c2cncc(Br)c2)n(-c2ccccn2)n1	294.0*	-8.4	i	-16.2	8.0	-4.6
O=C(O)CC1Sc2ccccc2NC1=O (configuration not stated)	75.0	7.2	i	-2.1	-37.7	15.4
Cc1nn(-c2ccc(C(F)(F)F)cn2)c(C)c1Oc1ccccc1O	76.7	/	/	/	10.7	-8.1
COc1ccccc1NC(=O)Oc1ccc(NC(=O)c2ccco2)cc1	80.7	-1.7	i	7.6	59.5*[fluorescence artefact?]	66.4*[fluorescence artefact?]
c1cc(-c2nc3cc(Cc4ccc5oc(-c6ccncc6)nc5c4)ccc3o2)ccn1	220.8*[fluorescence artefact?]	-1.0	i	-9.5	8.8	21.6
COc1cccc(-c2nnn(CC(=O)Nc3ccc(C)cc3C)n2)c1OC	283.0*[fluorescence artefact?]	0.4	i	-3.9	26.9	30.6
O=C(Nc1ccc2c(c1)oc1ccccc12)c1ccc(Br)o1	124.7	37.9	i	67.8*	31.7	18.0
Cc1ccc2ccc(C3C(=O)c4ccccc4C3=O)nc2c1	395.3*	/	/	/	11.1	2.5
Cc1ccc(C)c(-n2nnnc2SCC(=O)c2ccc3c(c2)NC(=O)CO3)c1	231.7*[fluorescence artefact?]	-11.5	/	-13.2	19.9	1.7
CC(C)c1nc2sc3c(SCC(=O)NCc4ccco4)ncnc3c2c2c1CCC2	+[fluorescence artefact?]	1.7	/	-5.7	10.6	11.7
CCC(=O)Nc1cccc(NC(=O)CN2CCN(c3ccccc3OC)CC2)c1	105.7	-12.2	i	1.1	-18.3	-17.9
c1ccc2c(c1)nc(Nc1ccc3c(c1)OCO3)c1nnnn12	98.2	18.2	i	37.6	56.5*[fluorescence artefact?]	23.4
CCOc1nc(-c2ccccc2)ccc1-c1noc(-c2ccncc2)n1	196.2	0.9	i	-16.9	33.4	30.3
Cc1nc2c(c(=O)n1CCC1=CCCCC1)c1nc3ccccc3nc1n2/N=C/c1ccco1	105.1	-14.2	i	-2.7	79.5*[fluorescence artefact?]	55.5*
COc1ccccc1OCCC(=O)OCC(=O)Nc1ncc(Cl)cc1Cl	48.5	-3.1	/	-18.6	53.7*[fluorescence artefact?]	39.6
CC1=C(C(=O)OC(C)C)C(c2cccc(Oc3ccccc3)c2)NC(=O)N1 (configuration not stated)	/	/	i	/	/	/
O=C(C1CC(c2ccc(F)cc2)=NO1)N1CCc2ccccc2C1 (configuration not stated)	114.4	2.7	i	0.3	-5.2	-4.1
O=C1c2ccc(Br)cc2C(=O)N1c1cccc(C(F)(F)F)c1	/	/	i	/	/	/
OCCOCCNc1ncnc2c1cnn2-c1ccc(Cl)cc1	111.0	64.1*	i	6.8	3.9	0.4
O=C(Nc1cnn(Cc2ccc(Cl)cc2Cl)c1)c1noc2c1CCCC2	105.7	5.4	i	-1.3	11.1	-7.4
CCOc1cccc2cc(C(=O)NCc3cccnc3)c(=O)oc12	174.3	4.4	i	15.7	3.6	-1.2
